Assay results from ChEMBL document CHEMBL4354804, “Discovery of a New Isoxazole-3-hydroxamate-Based Histone Deacetylase 6 Inhibitor SS-208 with Antitumor Activity in Syngeneic Melanoma Mouse Models” (J Med Chem, 2019).
Calls of active or inactive are those of the source. The rule behind the calls is not given here.

Legend:
[1] = molecular target: T1, Protein deacetylase HDAC6 (Mus musculus) (UniProt Q9Z2V5); assay: Inhibition of HDAC6 in mouse SM1 cells assessed as effect on acetylated histone H3 level at 5 uM after 24 hrs by Western blot analysis; format: cell-based
T1 sequence (whole entry): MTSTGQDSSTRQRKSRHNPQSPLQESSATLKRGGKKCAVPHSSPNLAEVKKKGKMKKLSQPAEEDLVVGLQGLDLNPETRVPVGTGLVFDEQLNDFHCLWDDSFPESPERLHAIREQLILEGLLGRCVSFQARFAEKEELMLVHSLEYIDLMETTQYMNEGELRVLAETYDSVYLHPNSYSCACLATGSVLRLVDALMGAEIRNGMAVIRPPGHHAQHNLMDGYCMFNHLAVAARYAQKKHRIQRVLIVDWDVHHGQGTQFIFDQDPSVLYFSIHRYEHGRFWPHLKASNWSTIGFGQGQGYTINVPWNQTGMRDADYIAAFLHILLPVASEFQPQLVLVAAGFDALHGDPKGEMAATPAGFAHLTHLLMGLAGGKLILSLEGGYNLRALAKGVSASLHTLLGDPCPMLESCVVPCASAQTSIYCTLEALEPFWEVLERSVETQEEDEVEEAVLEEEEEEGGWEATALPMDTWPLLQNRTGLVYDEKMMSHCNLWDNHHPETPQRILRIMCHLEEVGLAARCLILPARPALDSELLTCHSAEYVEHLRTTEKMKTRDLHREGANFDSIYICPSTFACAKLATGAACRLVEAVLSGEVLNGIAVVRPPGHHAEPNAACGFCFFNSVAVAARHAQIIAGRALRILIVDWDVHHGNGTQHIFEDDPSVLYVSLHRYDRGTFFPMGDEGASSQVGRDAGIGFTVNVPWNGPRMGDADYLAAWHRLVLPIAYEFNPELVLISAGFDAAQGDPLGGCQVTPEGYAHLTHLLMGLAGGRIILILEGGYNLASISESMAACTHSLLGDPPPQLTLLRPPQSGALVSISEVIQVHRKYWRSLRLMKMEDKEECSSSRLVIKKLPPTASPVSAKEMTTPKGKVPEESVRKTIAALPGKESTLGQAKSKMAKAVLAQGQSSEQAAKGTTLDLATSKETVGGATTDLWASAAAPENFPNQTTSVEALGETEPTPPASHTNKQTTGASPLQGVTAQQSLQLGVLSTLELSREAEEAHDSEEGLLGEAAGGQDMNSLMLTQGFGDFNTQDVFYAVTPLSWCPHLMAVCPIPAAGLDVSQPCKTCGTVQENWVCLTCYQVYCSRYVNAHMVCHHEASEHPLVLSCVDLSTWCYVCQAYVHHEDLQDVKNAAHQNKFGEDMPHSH

[2] = tested on: T-24; assay: Induction of cell death in human T24 cells at 0.1 to 25 uM; format: cell-based; conditions: t-24, 25 µM
[3] = molecular target: T1, Protein deacetylase HDAC6 (Mus musculus); assay: Inhibition of HDAC6 in mouse SM1 cells assessed as reduction in IL-6 stimulated PDL1 overexpression at 5 uM pretreated for 1 hr followed by IL-6 stimulation for overnight by western blot analysis; format: cell-based
Summary of the method: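 SM1 cells pretreated with 5 µM compound, then IL-6 overnight. Lysed in RIPA buffer with protease and phosphatase inhibitors, sonicated, protein quantified by BCA. Immunoblot for PD-L1 and STAT3 Y705 phosphorylation.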

[4] = Mutagenicity in Salmonella typhimurium TA98 assessed as induction of >= 2 fold increase in revertant colonies at 1.5 to 1000 ug/well in absence of S9 fraction by Ames test; format: toxicity; conditions: salmonella enterica subsp. enterica serovar typhimurium
Summary of the method: (§1)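 Ames test with S. typhimurium TA98 and TA1537, with and without S9 mix. A positive call required a ≥ 2-fold (TA98) or ≥ 3-fold (TA1537) rise in mean revertant colonies over the concurrent negative/solvent control.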

[5] = Mutagenicity in Salmonella typhimurium TA98 assessed as induction of >= 2 fold increase in revertant colonies at 1.5 to 1000 ug/well in presence of S9 fraction by Ames test; format: toxicity, subcellular; conditions: salmonella enterica subsp. enterica serovar typhimurium; summary of the method: as §1
[6] = Half life in human liver microsomes in presence of NADPH; format: ADME, Microsome
Summary of the method: (§2)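 Liver microsomal stability in mouse and human microsomes with NADPH; half-life in minutes.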

[7] = Half life in mouse liver microsomes in presence of NADPH; format: ADME, Microsome; summary of the method: as §2
[8] = Half life in mouse hepatocytes; format: ADME, cell-based, Hepatocyte
Summary of the method: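 Half-life in minutes measured in mouse and human hepatocytes.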

[9] = molecular target: T1, Protein deacetylase HDAC6 (Mus musculus); assay: Inhibition of HDAC6 in mouse SM1 cells assessed as increase in acetylated alpha-tubulin level at 5 to 10 uM after 24 hrs by Western blot analysis; format: cell-based
[10] = molecular target: Histone deacetylase (Mus musculus) (UniProt Q8VH37+Q9Z2V6+Q9Z2V5+O09106+Q8C2B3+P70288+O88895+Q91WA3+Q99N13+Q6NZM9+Q6P3E7); assay: Inhibition of HDAC in mouse SM1 cells at 0.1 to 25 uM measured after 1 hr by HDAC-Glo 1/2 luminescent assay; format: cell-based
Summary of the method: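 Cells plated at 10,000 per well overnight, then after 24 h treated with compound for 1 h at 37 °C, 5% CO2. HDAC-Glo I/II developer mixed with substrate and added to wells; luminescence read every 2 min for 1 h 15 min.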

[11] = Effect on cell viability in mouse SM1 cells up to 10 uM by ApoTox-Glo triplex assay; format: cell-based
Summary of the method: (§3)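 SM1 cells treated with HDAC inhibitors, with pan-HDACi and assay controls on every plate. ApoTox-Glo triplex readout: viability fluorescence 400Ex/505Em, cytotoxicity fluorescence 485Ex/520Em, then caspase 3/7 reagent read by luminescence for apoptosis.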

[12] = Cytotoxicity against mouse SM1 cells at 0.1 to 25 uM by ApoTox-Glo triplex assay; format: cell-based; summary of the method: as §3
[13] = Induction of apoptosis in mouse SM1 cells at 0.1 to 25 uM by caspase3/7 reagent based luminescence assay; format: cell-based; summary of the method: as §3
[14] = molecular target: T1, Protein deacetylase HDAC6 (Mus musculus); assay: Inhibition of HDAC6 in mouse SM1 cells assessed as reduction in IL-6 stimulated CD274 gene expression at 5 uM pretreated for 1 hr followed by IL-6 stimulation for overnight by qRT-PCR analysis; format: cell-based
Summary of the method: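 SM1 cells serum-starved overnight, pretreated 1 h with 5 µM compound, then given recombinant murine IL-6 at 30 ng/mL overnight. Total RNA extracted with Trizol; PD-L1 mRNA measured by qRT-PCR, normalized to GAPDH by the Pfaffl method, in arbitrary units.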

[15] = tested on: Mus musculus; assay: Antitumor activity against mouse SM1 cells implanted in flank of immunocompetent C57BL/6 mouse assessed as reduction in tumor growth at 25 mg/kg, ip administered 1 week post-implantation measured for 18 days; format: functional, organism-based
Summary of the method: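 SM1 cells passaged in vivo mouse to mouse at least five times; 1.0 × 10^6 cells in 100 µL PBS injected subcutaneously into female C57BL/6 mice 4-6 weeks old, 10 per group. Treatment ip 25 mg/kg or 100 µL PBS vehicle, five days a week until control tumors reached maximum size. Tumor volume from calipers as L × W2/2.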

[16] = tested on: Mus musculus; assay: Antitumor immunity against mouse SM1 cells implanted in flank of immunocompetent C57BL/6 mouse assessed as infiltration of intratumoral CD4+ cells at 25 mg/kg, ip administered 1 week post-implantation by flow cytometry; format: functional, organism-based
[17] = tested on: 5637; assay: Induction of cell death in human 5637 cells at 0.1 to 25 uM; format: cell-based; conditions: human, 5637, 25 µM

O=C(NCCc1cc(C(=O)NO)no1)c1ccc(Cl)c(Cl)c1
inhibition [1]: inactive | Activity [2]: Non-Toxic | inhibition [3]: Active | Activity [4]: Non-Toxic | Activity [5]: Non-Toxic | half-life [6]: 135 min | half-life [7]: 37 min | half-life [8]: 22 min | inhibition [9]: Active | inhibition [10]: Active | Activity [11]: Non-Toxic | Activity [12]: Non-Toxic | Activity [13]: Non-Toxic | inhibition [14]: Active | inhibition [15]: Active | Activity [16]: inactive | Activity [17]: Non-Toxic
